These results are taken from ChEMBL document CHEMBL3779865, “Discovery of Benzo[cd]indol-2(1H)-ones as Potent and Specific BET Bromodomain Inhibitors: Structure-Based Virtual Screening, Optimization, and Biological Evaluation” (J Med Chem, 2016).

The nature of data set [1]: Apparent permeability from apical to basolateral side in human Caco2 cells assessed as drug recovery at 10 uM incubated for 1 hr by HPLC-MS/MS analysis. It counts as ADME, cell-based. The settings on record: Caco-2, read-out: Drug recovery. On the technique in general: Caco-2 monolayers are a common model of the intestinal barrier.
Data set [2] can be described thus: Apparent permeability from basolateral to apical side in human Caco2 cells at 10 uM incubated for 1 hr by HPLC-MS/MS analysis. The class given is ADME, cell-based. Conditions: Caco-2.
Data set [3] is described as follows: Apparent permeability from basolateral to apical side in human Caco2 cells assessed as drug recovery at 10 uM incubated for 1 hr by HPLC-MS/MS analysis. The class given is ADME, cell-based. Conditions: Caco-2, read-out: Drug recovery.
Data set [4] is described as follows: Apparent permeability from apical to basolateral side in human Caco2 cells at 10 uM incubated for 1 hr by HPLC-MS/MS analysis. The class given is ADME, cell-based. Conditions: Caco-2.
For data set [5], the target named is T1, Bromodomain-containing protein 4 (Homo sapiens, UniProt O60885). In words: Binding affinity to human His6-tagged BRD4 bromodomain 1 (N44 to E168 residues) expressed in Escherichia coli BL21(DE3) cells by isothermal titration calorimetry. (In general: In ITC the heat of successive injections is recorded.)
The target of data set [6] is T2, Bromodomain-containing protein 9 (Homo sapiens) (UniProt Q9H8M2).
T2 sequence (whole entry): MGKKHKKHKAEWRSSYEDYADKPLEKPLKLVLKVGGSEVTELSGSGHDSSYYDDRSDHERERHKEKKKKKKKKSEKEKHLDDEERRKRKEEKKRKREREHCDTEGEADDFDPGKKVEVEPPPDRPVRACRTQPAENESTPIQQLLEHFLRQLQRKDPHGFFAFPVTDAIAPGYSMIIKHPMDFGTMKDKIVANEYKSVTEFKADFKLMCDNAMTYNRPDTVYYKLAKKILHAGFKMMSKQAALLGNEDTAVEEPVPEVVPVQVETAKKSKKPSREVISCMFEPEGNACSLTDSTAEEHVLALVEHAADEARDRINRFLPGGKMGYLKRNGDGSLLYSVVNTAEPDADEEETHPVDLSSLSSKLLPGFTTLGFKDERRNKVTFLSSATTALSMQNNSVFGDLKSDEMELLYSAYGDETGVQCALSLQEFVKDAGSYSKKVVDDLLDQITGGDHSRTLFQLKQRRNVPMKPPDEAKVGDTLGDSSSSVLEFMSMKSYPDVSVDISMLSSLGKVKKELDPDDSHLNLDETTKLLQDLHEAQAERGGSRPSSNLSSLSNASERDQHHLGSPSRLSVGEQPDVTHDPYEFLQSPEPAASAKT
Kind of data set: Binding affinity to human His6-tagged BRD9 (L14 to Q134 residues) expressed in Escherichia coli BL21(DE3) cells at 200 uM incubated for 30 mins by SYPRO orange staining based fluorescence thermal shift assay. The method in brief: (§1)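 His6-tagged bromodomain constructs expressed in E. coli BL21(DE3) (grown at 25 °C to OD600 ~1.0, induced with 0.1 mM IPTG at 16 °C for 16 h). Purified by Ni affinity then gel filtration. Final 10 μM protein and 200 μM compound in 10 mM HEPES pH 7.5, 150 mM NaCl, DMSO ≤1%. SYPRO Orange 1:1000, 30 min on ice. Melt 30–75 °C at 0.3 °C/min. Triplicates. Tm from Boltzmann fit; ΔTm = Tm with minus without compound.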

Data set [7] concerns the target Histone acetyltransferase p300 (Homo sapiens) (UniProt Q09472). Kind of data set: Binding affinity to human His6-tagged EP300 (A1040 to G1161 residues) expressed in Escherichia coli BL21(DE3) cells at 200 uM incubated for 30 mins by SYPRO orange staining based fluorescence thermal shift assay. The method in brief:
as §1

In data set [8] the test system is MV4-11. In words: Growth inhibition of human MV4-11 cells at 10 uM after 72 hrs by CCK8 assay. The class given is functional. The settings on record: MV4-11, 72 h, read-out: GI.
In data set [9] the target is Bromodomain adjacent to zinc finger domain protein 2B (Homo sapiens) (UniProt Q9UIF8). In words: Binding affinity to human His6-tagged BAZ2B (S1858 to S1972 residues) expressed in Escherichia coli BL21(DE3) cells at 200 uM incubated for 30 mins by SYPRO orange staining based fluorescence thermal shift assay. The method in brief: as §1
For data set [10], the target named is T1, Bromodomain-containing protein 4.
The target of data set [11] is Bromodomain testis-specific protein (Homo sapiens) (UniProt Q58F21). In words: Binding affinity to human His6-tagged BRDT bromodomain 1 (N21 to E137 residues) expressed in Escherichia coli BL21(DE3) cells at 200 uM incubated for 30 mins by SYPRO orange staining based fluorescence thermal shift assay. The method in brief:
as §1

Data set [12] concerns the target Histone acetyltransferase KAT2B (Homo sapiens) (UniProt Q92831). In words: Binding affinity to human His6-tagged PCAF (G715 to D831 residues) expressed in Escherichia coli BL21(DE3) cells at 200 uM incubated for 30 mins by SYPRO orange staining based fluorescence thermal shift assay. The method in brief:
as §1

In data set [13] the target is Bromodomain-containing protein 3 (Homo sapiens) (UniProt Q15059). Kind of data set: Binding affinity to human His6-tagged BRD3 bromodomain 1 (P24 to E144 residues) expressed in Escherichia coli BL21(DE3) cells at 200 uM incubated for 30 mins by SYPRO orange staining based fluorescence thermal shift assay. The method in brief:
as §1

Data set [14] addresses T1, Bromodomain-containing protein 4. Kind of data set: Inhibition of human His6-tagged BRD4 bromodomain 1 (N44 to E168 residues) expressed in Escherichia coli BL21(DE3) cells using biotin-H4KAc4 as substrate incubated for 2 hrs by alphascreen assay. (In general: Alpha assays give light when donor and acceptor beads are brought close together.)
Data set [15] concerns the target Bromodomain-containing protein 2 (Homo sapiens) (UniProt P25440). Kind of data set: Binding affinity to human His6-tagged BRD2 bromodomain 1 (K77 to N194 residues) expressed in Escherichia coli BL21(DE3) cells at 200 uM incubated for 30 mins by SYPRO orange staining based fluorescence thermal shift assay. The method in brief: as §1
The target of data set [16] is T3, Bromodomain-containing protein 1 (Homo sapiens) (UniProt O95696).
T3 sequence (whole entry): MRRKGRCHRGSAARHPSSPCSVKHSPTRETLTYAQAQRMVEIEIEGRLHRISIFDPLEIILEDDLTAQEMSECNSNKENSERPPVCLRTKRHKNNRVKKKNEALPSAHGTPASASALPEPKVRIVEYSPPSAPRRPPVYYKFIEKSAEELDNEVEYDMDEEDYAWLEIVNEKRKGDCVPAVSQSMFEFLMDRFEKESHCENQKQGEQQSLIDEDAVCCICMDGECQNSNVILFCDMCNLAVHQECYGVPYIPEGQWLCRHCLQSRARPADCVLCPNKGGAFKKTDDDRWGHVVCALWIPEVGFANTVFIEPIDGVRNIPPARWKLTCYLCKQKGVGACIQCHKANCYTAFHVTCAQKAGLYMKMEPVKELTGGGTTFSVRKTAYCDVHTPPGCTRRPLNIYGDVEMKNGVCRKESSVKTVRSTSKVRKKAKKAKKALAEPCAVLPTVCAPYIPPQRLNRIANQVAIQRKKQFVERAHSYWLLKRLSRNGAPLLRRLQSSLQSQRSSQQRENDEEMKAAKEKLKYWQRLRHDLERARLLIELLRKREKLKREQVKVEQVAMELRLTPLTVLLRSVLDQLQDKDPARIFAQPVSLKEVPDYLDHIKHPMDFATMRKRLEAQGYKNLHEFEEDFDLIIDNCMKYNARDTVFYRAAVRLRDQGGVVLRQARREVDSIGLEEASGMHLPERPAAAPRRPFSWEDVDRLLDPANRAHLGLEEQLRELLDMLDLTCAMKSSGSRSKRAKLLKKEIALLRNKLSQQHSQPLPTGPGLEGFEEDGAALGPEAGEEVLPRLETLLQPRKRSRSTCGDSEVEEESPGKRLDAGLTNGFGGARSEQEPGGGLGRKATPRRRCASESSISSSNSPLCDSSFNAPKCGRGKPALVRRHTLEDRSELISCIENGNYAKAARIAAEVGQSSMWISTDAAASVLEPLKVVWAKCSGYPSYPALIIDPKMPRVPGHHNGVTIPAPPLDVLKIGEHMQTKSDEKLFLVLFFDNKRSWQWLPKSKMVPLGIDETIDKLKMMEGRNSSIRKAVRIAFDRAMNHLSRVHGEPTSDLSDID
Kind of data set: Binding affinity to human His6-tagged BRD1 (E556 to A688 residues) expressed in Escherichia coli BL21(DE3) cells at 200 uM incubated for 30 mins by SYPRO orange staining based fluorescence thermal shift assay. The method in brief:
as §1

For data set [17], the target named is Histone-lysine N-methyltransferase ASH1L (Homo sapiens) (UniProt Q9NR48). Kind of data set: Binding affinity to human His6-tagged ASH1L (E2433 to E2564 residues) expressed in Escherichia coli BL21(DE3) cells at 200 uM incubated for 30 mins by SYPRO orange staining based fluorescence thermal shift assay. The method in brief: as §1
Data set [18] deals with Transcription initiation factor TFIID subunit 1 (Homo sapiens) (UniProt P21675). In words: Binding affinity to human His6-tagged TAF1 bromodomain 1 (R1377 to D1503 residues) expressed in Escherichia coli BL21(DE3) cells at 200 uM incubated for 30 mins by SYPRO orange staining based fluorescence thermal shift assay. The method in brief:
as §1

Data set [19] has as its target CREB-binding protein (Homo sapiens) (UniProt Q92793). Kind of data set: Binding affinity to human His6-tagged CREBBP (R1081 to G1197 residues) expressed in Escherichia coli BL21(DE3) cells at 200 uM incubated for 30 mins by SYPRO orange staining based fluorescence thermal shift assay. The method in brief:
as §1

The test system of data set [20] is MV4-11. Kind of data set: Antiproliferative activity against human MV4-11 cells after 72 hrs by CCK8 assay. The class given is functional, cell-based. The settings on record: Homo sapiens, MV4-11, 72 h; read-out: IC50.

Sequence of Bromodomain adjacent to zinc finger domain protein 2B (Homo sapiens) (Q9UIF8 whole entry, the tested form may be a part): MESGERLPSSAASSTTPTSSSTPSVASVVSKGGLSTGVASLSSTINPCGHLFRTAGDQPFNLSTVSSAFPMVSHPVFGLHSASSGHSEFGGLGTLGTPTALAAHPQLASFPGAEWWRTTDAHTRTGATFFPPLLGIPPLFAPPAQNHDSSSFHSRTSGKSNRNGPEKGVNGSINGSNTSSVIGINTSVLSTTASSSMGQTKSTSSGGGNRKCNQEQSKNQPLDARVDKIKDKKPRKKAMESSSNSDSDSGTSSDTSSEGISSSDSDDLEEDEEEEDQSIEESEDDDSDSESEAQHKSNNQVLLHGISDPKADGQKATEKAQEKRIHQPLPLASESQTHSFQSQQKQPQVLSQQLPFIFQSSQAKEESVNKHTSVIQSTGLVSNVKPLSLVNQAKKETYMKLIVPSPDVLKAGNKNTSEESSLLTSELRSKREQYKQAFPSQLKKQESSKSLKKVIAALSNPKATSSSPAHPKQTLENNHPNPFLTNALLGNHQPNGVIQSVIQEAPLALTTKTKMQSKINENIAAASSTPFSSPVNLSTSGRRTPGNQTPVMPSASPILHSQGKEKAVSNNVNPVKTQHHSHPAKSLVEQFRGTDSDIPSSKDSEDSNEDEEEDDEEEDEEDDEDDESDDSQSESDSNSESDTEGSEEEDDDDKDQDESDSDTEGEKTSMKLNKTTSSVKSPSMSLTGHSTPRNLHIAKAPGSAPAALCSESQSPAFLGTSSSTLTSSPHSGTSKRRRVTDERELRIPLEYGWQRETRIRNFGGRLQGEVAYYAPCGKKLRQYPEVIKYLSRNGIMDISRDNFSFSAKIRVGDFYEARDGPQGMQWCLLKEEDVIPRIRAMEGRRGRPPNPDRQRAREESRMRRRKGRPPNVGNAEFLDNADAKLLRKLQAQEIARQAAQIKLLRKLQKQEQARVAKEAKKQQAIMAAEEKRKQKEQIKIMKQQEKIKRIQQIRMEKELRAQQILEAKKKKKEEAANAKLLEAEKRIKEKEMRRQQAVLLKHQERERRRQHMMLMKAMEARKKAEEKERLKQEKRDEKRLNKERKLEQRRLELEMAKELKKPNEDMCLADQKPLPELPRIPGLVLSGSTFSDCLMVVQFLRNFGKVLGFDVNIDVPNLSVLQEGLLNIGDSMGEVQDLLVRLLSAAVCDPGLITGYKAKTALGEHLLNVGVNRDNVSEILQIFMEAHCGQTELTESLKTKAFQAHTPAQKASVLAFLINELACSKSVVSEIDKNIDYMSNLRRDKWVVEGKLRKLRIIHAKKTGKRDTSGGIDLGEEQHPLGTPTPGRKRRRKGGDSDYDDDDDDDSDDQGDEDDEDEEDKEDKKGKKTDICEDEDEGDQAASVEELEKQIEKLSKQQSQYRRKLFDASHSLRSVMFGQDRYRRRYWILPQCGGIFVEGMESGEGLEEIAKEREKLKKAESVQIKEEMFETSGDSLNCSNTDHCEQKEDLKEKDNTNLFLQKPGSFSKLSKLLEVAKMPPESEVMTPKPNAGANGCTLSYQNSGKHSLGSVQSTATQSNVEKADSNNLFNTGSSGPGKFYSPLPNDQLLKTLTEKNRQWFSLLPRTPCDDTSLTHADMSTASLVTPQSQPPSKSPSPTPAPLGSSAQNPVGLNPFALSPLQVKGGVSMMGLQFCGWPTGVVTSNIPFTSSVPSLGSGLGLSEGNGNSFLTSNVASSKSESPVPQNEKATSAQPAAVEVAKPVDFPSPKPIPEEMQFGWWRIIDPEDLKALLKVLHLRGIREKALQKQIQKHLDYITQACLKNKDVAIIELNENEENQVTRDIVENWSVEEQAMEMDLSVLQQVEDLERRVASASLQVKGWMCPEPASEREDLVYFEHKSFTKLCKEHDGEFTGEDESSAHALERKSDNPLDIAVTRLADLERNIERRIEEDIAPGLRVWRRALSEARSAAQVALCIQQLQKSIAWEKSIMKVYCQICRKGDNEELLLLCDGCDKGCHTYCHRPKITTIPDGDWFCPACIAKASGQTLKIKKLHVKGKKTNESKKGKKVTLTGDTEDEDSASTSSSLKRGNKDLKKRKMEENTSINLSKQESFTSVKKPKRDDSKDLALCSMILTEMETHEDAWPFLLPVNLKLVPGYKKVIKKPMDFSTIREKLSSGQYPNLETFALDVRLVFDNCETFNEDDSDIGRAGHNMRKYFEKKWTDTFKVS
Sequence of Histone acetyltransferase p300 (Homo sapiens) (Q09472 whole entry, the tested form may be a part): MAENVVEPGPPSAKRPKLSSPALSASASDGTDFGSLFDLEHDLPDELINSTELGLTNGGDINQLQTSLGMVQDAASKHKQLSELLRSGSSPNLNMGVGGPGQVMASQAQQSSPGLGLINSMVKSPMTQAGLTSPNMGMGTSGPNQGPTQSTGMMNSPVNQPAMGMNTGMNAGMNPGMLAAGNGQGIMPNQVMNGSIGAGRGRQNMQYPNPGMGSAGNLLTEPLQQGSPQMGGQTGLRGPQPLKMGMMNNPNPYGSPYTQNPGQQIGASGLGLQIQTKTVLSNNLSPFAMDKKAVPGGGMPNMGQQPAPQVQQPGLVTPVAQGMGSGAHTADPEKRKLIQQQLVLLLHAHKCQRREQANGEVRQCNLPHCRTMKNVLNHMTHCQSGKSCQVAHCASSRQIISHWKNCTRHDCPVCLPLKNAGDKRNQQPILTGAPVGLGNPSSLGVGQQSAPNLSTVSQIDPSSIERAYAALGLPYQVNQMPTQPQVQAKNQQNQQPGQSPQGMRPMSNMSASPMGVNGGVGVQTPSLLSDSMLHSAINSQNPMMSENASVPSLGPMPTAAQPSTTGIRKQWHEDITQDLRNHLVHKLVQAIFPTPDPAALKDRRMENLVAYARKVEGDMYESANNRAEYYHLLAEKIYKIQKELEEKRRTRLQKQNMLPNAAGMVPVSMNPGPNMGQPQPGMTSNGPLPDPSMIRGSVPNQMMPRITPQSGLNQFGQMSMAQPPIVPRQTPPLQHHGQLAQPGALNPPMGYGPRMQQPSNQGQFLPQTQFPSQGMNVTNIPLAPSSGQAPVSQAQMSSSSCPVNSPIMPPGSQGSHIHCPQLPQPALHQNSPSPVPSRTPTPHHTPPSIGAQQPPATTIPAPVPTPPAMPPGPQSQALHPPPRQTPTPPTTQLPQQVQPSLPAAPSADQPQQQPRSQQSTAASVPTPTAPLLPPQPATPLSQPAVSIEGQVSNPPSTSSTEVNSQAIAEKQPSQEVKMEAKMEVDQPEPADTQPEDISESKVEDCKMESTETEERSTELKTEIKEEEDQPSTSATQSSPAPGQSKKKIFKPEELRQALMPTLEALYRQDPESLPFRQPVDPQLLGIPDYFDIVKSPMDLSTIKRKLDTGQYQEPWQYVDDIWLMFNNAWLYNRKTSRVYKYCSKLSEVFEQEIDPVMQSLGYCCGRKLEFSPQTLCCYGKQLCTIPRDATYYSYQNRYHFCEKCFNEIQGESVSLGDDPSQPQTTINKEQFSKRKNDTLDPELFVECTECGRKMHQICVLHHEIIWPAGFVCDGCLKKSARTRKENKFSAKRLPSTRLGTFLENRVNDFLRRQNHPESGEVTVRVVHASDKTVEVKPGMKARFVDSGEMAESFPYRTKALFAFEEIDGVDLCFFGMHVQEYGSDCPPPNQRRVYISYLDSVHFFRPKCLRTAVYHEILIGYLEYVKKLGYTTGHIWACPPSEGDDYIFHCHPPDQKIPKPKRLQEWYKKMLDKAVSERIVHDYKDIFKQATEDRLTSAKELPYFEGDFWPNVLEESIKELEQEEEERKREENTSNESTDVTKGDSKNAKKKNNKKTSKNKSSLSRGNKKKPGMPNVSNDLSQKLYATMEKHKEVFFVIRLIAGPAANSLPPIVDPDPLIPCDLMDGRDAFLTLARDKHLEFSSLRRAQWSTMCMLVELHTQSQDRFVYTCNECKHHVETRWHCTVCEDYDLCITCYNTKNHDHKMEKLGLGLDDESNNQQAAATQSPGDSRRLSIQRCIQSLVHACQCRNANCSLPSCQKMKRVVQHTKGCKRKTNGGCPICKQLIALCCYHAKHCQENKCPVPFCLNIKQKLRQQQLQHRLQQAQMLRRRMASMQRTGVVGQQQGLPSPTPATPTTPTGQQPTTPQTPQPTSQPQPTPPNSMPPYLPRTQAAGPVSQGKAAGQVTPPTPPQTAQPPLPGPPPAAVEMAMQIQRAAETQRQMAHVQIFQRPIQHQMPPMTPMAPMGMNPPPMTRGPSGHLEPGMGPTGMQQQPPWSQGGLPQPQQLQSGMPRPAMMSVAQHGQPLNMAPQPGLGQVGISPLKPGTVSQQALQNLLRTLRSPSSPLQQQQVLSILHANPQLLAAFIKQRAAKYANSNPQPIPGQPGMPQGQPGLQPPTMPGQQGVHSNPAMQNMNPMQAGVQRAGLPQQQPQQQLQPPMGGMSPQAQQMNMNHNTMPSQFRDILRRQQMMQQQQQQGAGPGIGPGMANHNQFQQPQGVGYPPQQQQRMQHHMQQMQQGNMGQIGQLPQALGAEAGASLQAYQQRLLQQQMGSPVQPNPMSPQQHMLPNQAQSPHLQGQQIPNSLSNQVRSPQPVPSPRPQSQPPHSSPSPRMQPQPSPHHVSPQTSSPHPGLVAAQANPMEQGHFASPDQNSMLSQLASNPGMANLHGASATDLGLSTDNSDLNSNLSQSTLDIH

By Papp B→A is commonly meant the apparent permeability from the basolateral to the apical side of a cell layer. The Papp A→B is how fast a substance crosses the layer from the apical side. As for `C[C@H]1O[C@@H](O[C@H]2[C@@H](O)C[C@H](O[C@H]3[C@@H](O)C[C@H](O[C@H]4CC[C@@]5(C)[C@H](CC[C@@H]6[C@@H]5C[C@@H](O)[C@]5(C)[C@@H](C7=CC(=O)OC7)CC[C@]65O)C4)O[C@@H]3C)O[C@@H]2C)C[C@H](O)[C@@H]1O` [DIGOXIN], the results for the recovery at 1 h, 10 µM in [1] and in data set [3] were 107% and 111%, respectively. The Papp B→A at 1 h, 10 µM in data set [2] was 17.7 ×10⁻⁶ cm/s. Besides, the apical-to-basolateral permeability (Papp A→B) at 1 h, 10 µM in data set [4] was found to be 1.6 ×10⁻⁶ cm/s.

By Kd is commonly meant the constant that tells how readily two partners part at equilibrium. A low value points to tighter binding. As a reminder, the ΔTm is the change in melting temperature against a reference sample. Usually IC50 stands for the concentration at which inhibition is half-maximal. Consider `CCN1C(=O)c2cccc3c(NS(=O)(=O)c4ccc(F)cc4F)ccc1c23`, for which, in data set [5], binding was characterised by a dissociation constant (Kd) of 275 nM. In addition, the shift in melting temperature (ΔTm) is 3 °C in [6]; 4.5 °C in data set [7]; -5.7 °C in [9]; 9.5 °C in [10]; 6.6 °C in [11]; 3.6 °C in data set [12]. The shift in melting temperature (ΔTm) in data set [13] was 7.8 °C; in [15], 5.5 °C; in data set [16], 1.6 °C; in [17], 2.9 °C; in [18], -1 °C; in [19] it was 2 °C. In addition, in data set [8], the inhibition of growth at 10 µM turned out to be 25%. For the same molecule, the IC50 in data set [14] is 120 nM; in data set [20], 4190 nM.
